ChEMBL document CHEMBL1687785, “ampG gene of Pseudomonas aeruginosa and its role in β-lactamase expression” (2010)
Values after ≈ are worked out from the molar mass of the structure shown.

Columns and labels:
Assay type in all cases: functional
[1] = tested on: Escherichia coli; assay: Antimicrobial activity against kanamycin resistant Escherichia coli SNO301-1 harboring pEC1C carrying ampC, ampR from Enterobacter cloacae after 16 to 20 hrs by broth microdilution method
In short: (§1)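 CLSI broth microdilution: serial 2-fold β-lactam dilutions in Mueller-Hinton broth, inoculum about 10^4 cells from starter cultures at OD600 0.5; MIC read as lowest concentration preventing growth after 16 to 20 h at 37°C; triplicate determinations.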

[2] = tested on: Escherichia coli; assay: Antimicrobial activity against gentamycin resistant Escherichia coli SNO301-1 harboring pEC1C carrying ampC, ampR from Enterobacter cloacae after 16 to 20 hrs by broth microdilution method; in short: as §1
[3] = tested on: Pseudomonas aeruginosa; assay: Antimicrobial activity against ampGh1 deficient Pseudomonas aeruginosa PAO1 after 16 to 20 hrs by broth microdilution method
In short: (§2)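 CLSI broth microdilution in Mueller-Hinton broth, serial 2-fold antibiotic dilutions. Inoculum about 10^4 cells per well, taken from starter cultures grown to OD600 0.5. MIC was the lowest antibiotic concentration preventing growth after 16 to 20 h at 37°C. Each MIC was determined in triplicate.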

[4] = tested on: Pseudomonas aeruginosa; assay: Antimicrobial activity against ampG, ampGh1 deficient Pseudomonas aeruginosa PAO1 after 16 to 20 hrs by broth microdilution method; in short: as §2
[5] = tested on: Pseudomonas aeruginosa; assay: Antimicrobial activity against ampG deficient Pseudomonas aeruginosa PAO1 harboring pZY0908 conferring resistance to gentamycin after 16 to 20 hrs by broth microdilution method; in short: as §2
[6] = tested on: Pseudomonas aeruginosa; assay: Antimicrobial activity against ampG deficient Pseudomonas aeruginosa PAK harboring pUCP24 conferring resistance to gentamycin after 16 to 20 hrs by broth microdilution method; in short: as §2
[7] = tested on: Pseudomonas aeruginosa; assay: Antimicrobial activity against ampG deficient Pseudomonas aeruginosa PAK harboring pZY0901 conferring resistance to gentamycin after 16 to 20 hrs by broth microdilution method; in short: as §2
[8] = tested on: Pseudomonas aeruginosa; assay: Antimicrobial activity against Pseudomonas aeruginosa PAK after 16 to 20 hrs by broth microdilution method
In short: (§3)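 CLSI broth microdilution: 2-fold serial antibiotic dilutions in Mueller-Hinton broth, inoculated with about 10^4 cells per 100 μl from starter cultures grown to OD600 0.5. MIC is the lowest concentration preventing growth after 16-20 h at 37°C. Triplicate.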

[9] = tested on: Pseudomonas aeruginosa; assay: Antimicrobial activity against ampD, ampDh2, ampDh3 and ampG deficient Pseudomonas aeruginosa PAO1 harboring pUCP24 conferring resistance to gentamycin after 16 to 20 hrs by broth microdilution method; in short: as §2
[10] = tested on: Pseudomonas aeruginosa; assay: Antimicrobial activity against ampD, ampDh2, ampDh3 and ampGh1 deficient Pseudomonas aeruginosa PAO1 after 16 to 20 hrs by broth microdilution method; in short: as §2
[11] = tested on: Pseudomonas aeruginosa; assay: Antimicrobial activity against ampD, ampDh2, ampDh3 and ampG deficient Pseudomonas aeruginosa PAO1 after 16 to 20 hrs by broth microdilution method; in short: as §2
[12] = tested on: Pseudomonas aeruginosa; assay: Antimicrobial activity against Pseudomonas aeruginosa PAK after 16 to 20 hrs by broth microdilution method in presence of 120 uM carbonyl cyanide m-chlorophenyl-hydrazone
In short: (§4)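 CLSI broth microdilution in Mueller-Hinton broth with CCCP added from a 10 mM DMSO stock to 120 μM final, alongside 2-fold serial antibiotic dilutions. Inoculum from starter cultures grown to OD600 0.5. MIC is the lowest concentration preventing growth after 16-20 h at 37°C. Triplicate.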

[13] = tested on: Pseudomonas aeruginosa; assay: Antimicrobial activity against ampG deficient Pseudomonas aeruginosa PAO1 after 16 to 20 hrs by broth microdilution method in presence of 120 uM carbonyl cyanide m-chlorophenyl-hydrazone
In short: (§5)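 CLSI broth microdilution in Mueller-Hinton broth with serial antibiotic dilutions. CCCP was added from a 10 mM DMSO stock to 120 μM final, then the bacterial culture was added as inoculum (about 10^4 cells from OD600 0.5 starter cultures). MIC was the lowest concentration preventing growth after 16 to 20 h at 37°C, run in triplicate.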

[14] = tested on: Pseudomonas aeruginosa; assay: Antimicrobial activity against ampG deficient Pseudomonas aeruginosa PAK after 16 to 20 hrs by broth microdilution method in presence of 120 uM carbonyl cyanide m-chlorophenyl-hydrazone; in short: as §5
[15] = tested on: Pseudomonas aeruginosa; assay: Antimicrobial activity against ampG, ampGh1 deficient Pseudomonas aeruginosa PAK after 16 to 20 hrs by broth microdilution method in presence of 120 uM carbonyl cyanide m-chlorophenyl-hydrazone; in short: as §5
[16] = tested on: Pseudomonas aeruginosa; assay: Antimicrobial activity against ampG deficient Pseudomonas aeruginosa PAK harboring pUCP24 conferring resistance to gentamycin after 16 to 20 hrs by broth microdilution method in presence of 120 uM carbonyl cyanide m-chlorophenyl-hydrazone; in short: as §5
[17] = tested on: Pseudomonas aeruginosa; assay: Antimicrobial activity against ampG deficient Pseudomonas aeruginosa PAK harboring pZY0901 conferring resistance to gentamycin after 16 to 20 hrs by broth microdilution method in presence of 120 uM carbonyl cyanide m-chlorophenyl-hydrazone; in short: as §5
[18] = tested on: Pseudomonas aeruginosa; assay: Antimicrobial activity against ampD, ampDh2, ampDh3 and ampG deficient Pseudomonas aeruginosa PAO1 harboring pZY0901 conferring resistance to gentamycin after 16 to 20 hrs by broth microdilution method in presence of 120 uM carbonyl cyanide m-chlorophenyl-hydrazone; in short: as §5
[19] = tested on: Pseudomonas aeruginosa; assay: Antimicrobial activity against Pseudomonas aeruginosa isolate 1 obtained from cystic fibrosis patients after 16 to 20 hrs by broth microdilution method; in short: as §3
[20] = tested on: Pseudomonas aeruginosa; assay: Antimicrobial activity against Pseudomonas aeruginosa isolate 2 obtained from cystic fibrosis patients after 16 to 20 hrs by broth microdilution method; in short: as §2
[21] = tested on: Pseudomonas aeruginosa; assay: Antimicrobial activity against Pseudomonas aeruginosa isolate 6 obtained from cystic fibrosis patients after 16 to 20 hrs by broth microdilution method; in short: as §2
[22] = tested on: Pseudomonas aeruginosa; assay: Antimicrobial activity against Pseudomonas aeruginosa isolate 7 obtained from cystic fibrosis patients after 16 to 20 hrs by broth microdilution method in presence of 120 uM carbonyl cyanide m-chlorophenyl-hydrazone; in short: as §5
[23] = tested on: Pseudomonas aeruginosa; assay: Antimicrobial activity against Pseudomonas aeruginosa isolate 8 obtained from cystic fibrosis patients after 16 to 20 hrs by broth microdilution method in presence of 120 uM carbonyl cyanide m-chlorophenyl-hydrazone; in short: as §5
[24] = tested on: Pseudomonas aeruginosa; assay: Antimicrobial activity against Pseudomonas aeruginosa isolate 8 obtained from cystic fibrosis patients after 16 to 20 hrs by broth microdilution method; in short: as §2
[25] = tested on: Pseudomonas aeruginosa; assay: Antimicrobial activity against Pseudomonas aeruginosa isolate 9 obtained from cystic fibrosis patients after 16 to 20 hrs by broth microdilution method in presence of 120 uM carbonyl cyanide m-chlorophenyl-hydrazone; in short: as §5
[26] = tested on: Pseudomonas aeruginosa; assay: Antimicrobial activity against Pseudomonas aeruginosa isolate 11 obtained from cystic fibrosis patients after 16 to 20 hrs by broth microdilution method in presence of 120 uM carbonyl cyanide m-chlorophenyl-hydrazone; in short: as §4
[27] = tested on: Pseudomonas aeruginosa; assay: Antimicrobial activity against Pseudomonas aeruginosa isolate 12 obtained from cystic fibrosis patients after 16 to 20 hrs by broth microdilution method; in short: as §3
[28] = tested on: Pseudomonas aeruginosa; assay: Antimicrobial activity against Pseudomonas aeruginosa isolate 14 obtained from cystic fibrosis patients after 16 to 20 hrs by broth microdilution method; in short: as §3
[29] = tested on: Pseudomonas aeruginosa; assay: Antimicrobial activity against Pseudomonas aeruginosa isolate 16 obtained from cystic fibrosis patients after 16 to 20 hrs by broth microdilution method; in short: as §3
[30] = tested on: Pseudomonas aeruginosa; assay: Antimicrobial activity against Pseudomonas aeruginosa isolate 17 obtained from cystic fibrosis patients after 16 to 20 hrs by broth microdilution method in presence of 120 uM carbonyl cyanide m-chlorophenyl-hydrazone; in short: as §5
[31] = tested on: Pseudomonas aeruginosa; assay: Antimicrobial activity against Pseudomonas aeruginosa isolate 17 obtained from cystic fibrosis patients after 16 to 20 hrs by broth microdilution method; in short: as §2
[32] = tested on: Pseudomonas aeruginosa; assay: Antimicrobial activity against Pseudomonas aeruginosa isolate 18 obtained from cystic fibrosis patients after 16 to 20 hrs by broth microdilution method in presence of 120 uM carbonyl cyanide m-chlorophenyl-hydrazone; in short: as §5
[33] = tested on: Pseudomonas aeruginosa; assay: Antimicrobial activity against Pseudomonas aeruginosa isolate 18 obtained from cystic fibrosis patients after 16 to 20 hrs by broth microdilution method; in short: as §2

Compound: CC1(C)S[C@@H]2[C@H](NC(=O)[C@H](N)c3ccccc3)C(=O)N2[C@H]1C(=O)O [AMPICILLIN]
- MIC [1]: 1020 µg/mL (≈ 2930 µM)
- MIC [2]: 1020 µg/mL (≈ 2930 µM)
- MIC [3]: 256 µg/mL (≈ 733 µM)
- MIC [4]: 32 µg/mL (≈ 91.6 µM)
- MIC [5]: 32 µg/mL (≈ 91.6 µM)
- MIC [6]: 32 µg/mL (≈ 91.6 µM)
- MIC [7]: 512 µg/mL (≈ 1470 µM)
- MIC [8]: 512 µg/mL (≈ 1470 µM)
- MIC [9]: 16 µg/mL (≈ 45.8 µM)
- MIC [10]: 1020 µg/mL (≈ 2930 µM)
- MIC [11]: 16 µg/mL (≈ 45.8 µM)
- MIC [12]: 256 µg/mL
- MIC [13]: 32 µg/mL
- MIC [14]: 32 µg/mL
- MIC [15]: 32 µg/mL
- MIC [16]: 32 µg/mL
- MIC [17]: 32 µg/mL
- MIC [18]: 32 µg/mL
- MIC [19]: 512 µg/mL (≈ 1470 µM)
- MIC [20]: 256 µg/mL (≈ 733 µM)
- MIC [21]: > 1020 µg/mL
- MIC [22]: 8 µg/mL
- MIC [23]: 8 µg/mL
- MIC [24]: 256 µg/mL (≈ 733 µM)
- MIC [25]: 8 µg/mL
- MIC [26]: 8 µg/mL
- MIC [27]: > 1020 µg/mL
- MIC [28]: 512 µg/mL (≈ 1470 µM)
- MIC [29]: 16 µg/mL (≈ 45.8 µM)
- MIC [30]: 8 µg/mL
- MIC [31]: 512 µg/mL (≈ 1470 µM)
- MIC [32]: 256 µg/mL
- MIC [33]: 256 µg/mL (≈ 733 µM)
